Measured values reported in ChEMBL document CHEMBL1250477, “Reverse engineering truncations of an antimicrobial peptide dimer to identify the origins of potency and broad spectrum of action” (J Med Chem, 2010).
Converted amounts (≈) assume the structure as drawn. The source made the active and inactive calls. No cut-off for these calls is given here.

How the values were obtained:
Escherichia coli [1] = test: Induction of morphological changes in Escherichia coli ML35p assessed as thin filamentous phenotype at MIC concentration after 18 hrs using propidium iodide/Syto9 staining by microscopic analysis; assay type: functional, organism-based
Summary of the method: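 Incubated overnight (18 h) with peptide at its MIC, 37 °C, 200 rpm. Stained 15 min with PI (2.7 μM) and Syto 9 (6 μM), smeared, heat-fixed and imaged under Syto and PI filters. Untreated cells as control.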

Staphylococcus aureus [2] = test: Antibacterial activity against vancomycin/methicillin-resistant Staphylococcus aureus ATCC 700699 after 18 hrs; assay type: functional; conditions: ATCC 700699, 18 h
Summary of the method: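 Modified broth microdilution for cationic peptides. Overnight cells were diluted in Mueller Hinton broth to 10⁵ CFU/mL, and peptide was added from a 10× stock in 0.2% BSA/0.01% acetic acid. MIC = lowest concentration inhibiting measurable growth. Triplicates, repeated at least twice.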

Escherichia coli [3] = test: Antibacterial activity against Escherichia coli ML35p assessed as reduction of colony forming units at 4 times MIC concentration after 20 mins; assay type: functional; design: scale not given: the % may be the effect or the level left
Summary of the method: (§1)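 Time-kill: overnight culture diluted in MH broth to 10⁵ CFU/mL. 1 mL exposed to peptide at 4× MIC, or water as control, at 37 °C, 200 rpm. At time points, aliquots diluted and plated on MH agar. Colonies counted after 20 h at 37 °C. Time to ~95% kill estimated.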

Escherichia coli [4] = test: Ratio of MBC to MIC for Escherichia coli ML35p; assay type: functional
Summary of the method: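 MBC per CLSI: 100 μL from each clear MIC well plated on MH agar in triplicate, 18 h incubation; MBC = lowest concentration preventing growth of 99.9% of bacteria. Ratio taken as MBC/MIC. Two independent experiments in triplicate.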

Escherichia coli [5] = test: Antibacterial activity against Escherichia coli ML35p after 18 hrs; assay type: functional
Summary of the method: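 Broth microdilution, modified MIC method for cationic peptides. Overnight culture diluted in Mueller Hinton broth to 10⁵ CFU/mL; peptide added from 10× stock in 0.2% BSA/0.01% acetic acid. MIC = lowest concentration inhibiting measurable growth. Triplicates, repeated at least twice.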

Escherichia coli [6] = test: Antibacterial activity against Escherichia coli ML35p assessed as reduction of colony forming units at 4 times MIC concentration after 5 mins; assay type: functional; design: scale not given: the % may be the effect or the level left; summary of the method: as §1
Escherichia coli [7] = test: Drug uptake in Escherichia coli ML35p inner membrane assessed as increase in fluorescence of propidium iodide at 10 uM measured for 10 mins; assay type: ADME, organism-based; conditions: in vivo
Summary of the method: (§2)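 PI uptake: mid-log cells washed and resuspended in 5 mM glucose/5 mM HEPES pH 7.2. Peptide added to 10 μM final, with 2.7 μM propidium iodide. Fluorescence (ex 535 nm, em 617 nm) followed for 10 min; lag before rise read from trace.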

Escherichia coli [8] = test: Drug uptake in Escherichia coli ML35p outer membrane assessed as increase in fluorescence of N-phenylnaphthylamine at 10 uM measured for 10 mins; assay type: ADME, organism-based; conditions: in vivo
Summary of the method: (§3)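 NPN uptake: mid-log cells washed and resuspended in 5 mM glucose/5 mM HEPES pH 7.2. Peptide added to 10 μM final, with 10 μM NPN. Fluorescence (ex 350 nm, em 420 nm) monitored for 10 min.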

Escherichia coli [9] = test: Drug uptake in Escherichia coli ML35p inner membrane assessed as time required to permeabilize to inner membrane at 10 uM; assay type: ADME, organism-based; conditions: in vivo; summary of the method: as §2
Escherichia coli [10] = test: Drug uptake in Escherichia coli ML35p outer membrane assessed as time required to permeabilize to outer membrane at 10 uM; assay type: ADME, organism-based; conditions: in vivo; summary of the method: as §3
Escherichia coli [11] = test: Drug uptake in Escherichia coli ML35p inner membrane assessed as lag time at 10 uM; assay type: ADME, organism-based; conditions: in vivo; summary of the method: as §2
Escherichia coli [12] = test: Antibacterial activity against Escherichia coli ML35p assessed as reduction of colony forming units at 4 times MIC concentration after 40 mins; assay type: functional; design: scale not given: the % may be the effect or the level left; summary of the method: as §1
Staphylococcus aureus [13] = test: Ratio of MBC to MIC for vancomycin/methicillin-resistant Staphylococcus aureus ATCC 700699; assay type: functional
Summary of the method: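 For MBC, 100 μL from each clear well was plated on MH agar in triplicate and incubated for 18 h. MBC = lowest concentration preventing growth of 99.9% of bacteria. The ratio is MBC divided by MIC. Two independent experiments.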

SMILES: CC(=O)NCC(=O)N/C(=C/c1ccccc1)C(=O)N[C@@H](CCCNC(=N)N)C(=O)N[C@H](CCCCN)C(=O)N/C(=C/c1ccccc1)C(=O)N[C@@H](Cc1c[nH]cn1)C(=O)N[C@H](CCCCN)C(=O)N/C(=C\c1ccccc1)C(=O)N[C@@H](Cc1c[nH]c2ccccc12)C(=O)N[C@@H](C)C(=O)NCCCC[C@@H](NC(=O)[C@H](C)NC(=O)[C@H](Cc1c[nH]c2ccccc12)NC(=O)/C(=C\c1ccccc1)NC(=O)[C@@H](CCCCN)NC(=O)[C@H](Cc1c[nH]cn1)NC(=O)/C(=C\c1ccccc1)NC(=O)[C@@H](CCCCN)NC(=O)[C@@H](CCCNC(=N)N)NC(=O)/C(=C\c1ccccc1)NC(=O)CNC(C)=O)C(N)=O
- Activity (Escherichia coli [1]): Active

SMILES: CC(=O)NCC(=O)N[C@@H](CCCNC(=N)N)C(=O)N[C@@H](CCCCN)C(=O)N/C(=C/c1ccccc1)C(=O)N[C@@H](Cc1c[nH]cn1)C(=O)N[C@@H](CCCCN)C(=O)N/C(=C\c1ccccc1)C(=O)N[C@@H](Cc1c[nH]c2ccccc12)C(=O)N[C@@H](C)C(=O)NCCCC[C@H](NC(=O)[C@H](C)NC(=O)[C@H](Cc1c[nH]c2ccccc12)NC(=O)/C(=C\c1ccccc1)NC(=O)[C@H](CCCCN)NC(=O)[C@H](Cc1c[nH]cn1)NC(=O)/C(=C\c1ccccc1)NC(=O)[C@H](CCCCN)NC(=O)[C@H](CCCNC(=N)N)NC(=O)CNC(C)=O)C(N)=O [listing 1 of 2 here]
- MIC (Staphylococcus aureus [2]): > 100 µM
- Activity (Escherichia coli [3]): 95%
- Ratio (Escherichia coli [4]): 2
- MBC (Escherichia coli [5]): 10 µM (≈ 25.4 µg/mL)
- MIC (Escherichia coli [5]): 5 µM (≈ 12.7 µg/mL)
- Activity (Escherichia coli [6]): 50%

SMILES: CC(=O)NCC(=O)N[C@H](CCCCN)C(=O)N/C(=C\c1ccccc1)C(=O)N[C@@H](Cc1c[nH]c2ccccc12)C(=O)N[C@@H](C)C(=O)NCCCC[C@@H](NC(=O)[C@H](C)NC(=O)[C@H](Cc1c[nH]c2ccccc12)NC(=O)/C(=C\c1ccccc1)NC(=O)[C@@H](CCCCN)NC(=O)CNC(C)=O)C(N)=O [PEPTIDE A]
- MIC (Staphylococcus aureus [2]): > 100 µM
- MIC (Escherichia coli [5]): > 100 µM

SMILES: CC(=O)NCC(=O)N[C@H](CCCCN)C(=O)N/C(=C/c1ccccc1)C(=O)N[C@@H](Cc1c[nH]cn1)C(=O)N[C@H](CCCCN)C(=O)N/C(=C\c1ccccc1)C(=O)N[C@@H](Cc1c[nH]c2ccccc12)C(=O)N[C@@H](C)C(=O)NCCCC[C@@H](NC(=O)[C@H](C)NC(=O)[C@H](Cc1c[nH]c2ccccc12)NC(=O)/C(=C\c1ccccc1)NC(=O)[C@@H](CCCCN)NC(=O)[C@H](Cc1c[nH]cn1)NC(=O)/C(=C\c1ccccc1)NC(=O)[C@@H](CCCCN)NC(=O)CNC(C)=O)C(N)=O
- Activity (Escherichia coli [1]): Active

SMILES: CC(=O)NCC(=O)N[C@@H](CCCCN)C(=O)N/C(=C/c1ccccc1)C(=O)N[C@@H](Cc1c[nH]cn1)C(=O)N[C@@H](CCCCN)C(=O)N/C(=C\c1ccccc1)C(=O)N[C@@H](Cc1c[nH]c2ccccc12)C(=O)N[C@@H](C)C(=O)NCCCC[C@H](NC(=O)[C@H](C)NC(=O)[C@H](Cc1c[nH]c2ccccc12)NC(=O)/C(=C\c1ccccc1)NC(=O)[C@H](CCCCN)NC(=O)[C@H](Cc1c[nH]cn1)NC(=O)/C(=C\c1ccccc1)NC(=O)[C@H](CCCCN)NC(=O)CNC(C)=O)C(N)=O [listing 1 of 2 here]
- Drug uptake (Escherichia coli [7]): Not Active
- Drug uptake (Escherichia coli [8]): Active

SMILES: CC(=O)NCC(=O)N/C(=C/c1ccccc1)C(=O)N[C@@H](CCCNC(=N)N)C(=O)N[C@@H](CCCCN)C(=O)N/C(=C/c1ccccc1)C(=O)N[C@@H](Cc1c[nH]cn1)C(=O)N[C@@H](CCCCN)C(=O)N/C(=C\c1ccccc1)C(=O)N[C@@H](Cc1c[nH]c2ccccc12)C(=O)N[C@@H](C)C(=O)NCCCC[C@H](NC(=O)[C@H](C)NC(=O)[C@H](Cc1c[nH]c2ccccc12)NC(=O)/C(=C\c1ccccc1)NC(=O)[C@H](CCCCN)NC(=O)[C@H](Cc1c[nH]cn1)NC(=O)/C(=C\c1ccccc1)NC(=O)[C@H](CCCCN)NC(=O)[C@H](CCCNC(=N)N)NC(=O)/C(=C\c1ccccc1)NC(=O)CNC(C)=O)C(N)=O [listing 1 of 2 here]
- Drug uptake (Escherichia coli [7]): Active
- Drug uptake (Escherichia coli [8]): Active
- Time (Escherichia coli [9]): 230 s
- Time (Escherichia coli [10]): 150 s
- Time (Escherichia coli [11]): 2.5 min

SMILES: CC(=O)NCC(=O)N[C@@H](CCCCN)C(=O)N/C(=C/c1ccccc1)C(=O)N[C@@H](Cc1c[nH]cn1)C(=O)N[C@@H](CCCCN)C(=O)N/C(=C\c1ccccc1)C(=O)N[C@@H](Cc1c[nH]c2ccccc12)C(=O)N[C@@H](C)C(=O)NCCCC[C@H](NC(=O)[C@H](C)NC(=O)[C@H](Cc1c[nH]c2ccccc12)NC(=O)/C(=C\c1ccccc1)NC(=O)[C@H](CCCCN)NC(=O)[C@H](Cc1c[nH]cn1)NC(=O)/C(=C\c1ccccc1)NC(=O)[C@H](CCCCN)NC(=O)CNC(C)=O)C(N)=O [listing 2 of 2 here]
- MIC (Staphylococcus aureus [2]): > 100 µM
- Activity (Escherichia coli [12]): 95%
- Ratio (Escherichia coli [4]): 1.5
- MBC (Escherichia coli [5]): 15 µM (≈ 33.4 µg/mL)
- MIC (Escherichia coli [5]): 10 µM (≈ 22.3 µg/mL)
- Activity (Escherichia coli [6]): 50%

SMILES: CC(=O)NCC(=O)N[C@@H](CCCNC(=N)N)C(=O)N[C@@H](CCCCN)C(=O)N/C(=C/c1ccccc1)C(=O)N[C@@H](Cc1c[nH]cn1)C(=O)N[C@@H](CCCCN)C(=O)N/C(=C\c1ccccc1)C(=O)N[C@@H](Cc1c[nH]c2ccccc12)C(=O)N[C@@H](C)C(=O)NCCCC[C@H](NC(=O)[C@H](C)NC(=O)[C@H](Cc1c[nH]c2ccccc12)NC(=O)/C(=C\c1ccccc1)NC(=O)[C@H](CCCCN)NC(=O)[C@H](Cc1c[nH]cn1)NC(=O)/C(=C\c1ccccc1)NC(=O)[C@H](CCCCN)NC(=O)[C@H](CCCNC(=N)N)NC(=O)CNC(C)=O)C(N)=O [listing 2 of 2 here]
- Drug uptake (Escherichia coli [7]): Not Active
- Drug uptake (Escherichia coli [8]): Active

SMILES: CC(=O)NCC(=O)N[C@@H](CCCNC(=N)N)C(=O)N[C@H](CCCCN)C(=O)N/C(=C/c1ccccc1)C(=O)N[C@@H](Cc1c[nH]cn1)C(=O)N[C@H](CCCCN)C(=O)N/C(=C\c1ccccc1)C(=O)N[C@@H](Cc1c[nH]c2ccccc12)C(=O)N[C@@H](C)C(=O)NCCCC[C@@H](NC(=O)[C@H](C)NC(=O)[C@H](Cc1c[nH]c2ccccc12)NC(=O)/C(=C\c1ccccc1)NC(=O)[C@@H](CCCCN)NC(=O)[C@H](Cc1c[nH]cn1)NC(=O)/C(=C\c1ccccc1)NC(=O)[C@@H](CCCCN)NC(=O)[C@@H](CCCNC(=N)N)NC(=O)CNC(C)=O)C(N)=O
- Activity (Escherichia coli [1]): Active

SMILES: CC(=O)NCC(=O)N[C@@H](Cc1c[nH]cn1)C(=O)N[C@H](CCCCN)C(=O)N/C(=C\c1ccccc1)C(=O)N[C@@H](Cc1c[nH]c2ccccc12)C(=O)N[C@@H](C)C(=O)NCCCC[C@@H](NC(=O)[C@H](C)NC(=O)[C@H](Cc1c[nH]c2ccccc12)NC(=O)/C(=C\c1ccccc1)NC(=O)[C@@H](CCCCN)NC(=O)[C@H](Cc1c[nH]cn1)NC(=O)CNC(C)=O)C(N)=O
- MIC (Staphylococcus aureus [2]): > 100 µM
- MIC (Escherichia coli [5]): > 100 µM

SMILES: CC(=O)NCC(=O)N/C(=C/c1ccccc1)C(=O)N[C@@H](CCCNC(=N)N)C(=O)N[C@@H](CCCCN)C(=O)N/C(=C/c1ccccc1)C(=O)N[C@@H](Cc1c[nH]cn1)C(=O)N[C@@H](CCCCN)C(=O)N/C(=C\c1ccccc1)C(=O)N[C@@H](Cc1c[nH]c2ccccc12)C(=O)N[C@@H](C)C(=O)NCCCC[C@H](NC(=O)[C@H](C)NC(=O)[C@H](Cc1c[nH]c2ccccc12)NC(=O)/C(=C\c1ccccc1)NC(=O)[C@H](CCCCN)NC(=O)[C@H](Cc1c[nH]cn1)NC(=O)/C(=C\c1ccccc1)NC(=O)[C@H](CCCCN)NC(=O)[C@H](CCCNC(=N)N)NC(=O)/C(=C\c1ccccc1)NC(=O)CNC(C)=O)C(N)=O [listing 2 of 2 here]
- MBC (Staphylococcus aureus [2]): 7.5 µM (≈ 21.2 µg/mL)
- MIC (Staphylococcus aureus [2]): 5 µM (≈ 14.1 µg/mL)
- Ratio (Staphylococcus aureus [13]): 1.5
- Ratio (Escherichia coli [4]): 2
- MBC (Escherichia coli [5]): 5 µM (≈ 14.1 µg/mL)
- MIC (Escherichia coli [5]): 2.5 µM (≈ 7.07 µg/mL)
- Activity (Escherichia coli [6]): 96%
